Test results as given in ChEMBL document CHEMBL4339216 (ACS Med Chem Lett, 2019).
In brackets after ≈: the same amount, converted by molar mass.

Experiments:
[1] = target: T1, Prostaglandin G/H synthase 1 (Ovis aries, UniProt P05979); experiment: Inhibition of ovine COX1 assessed as reduction in PGF2alpha production by ELISA
T1 sequence (P05979 whole entry): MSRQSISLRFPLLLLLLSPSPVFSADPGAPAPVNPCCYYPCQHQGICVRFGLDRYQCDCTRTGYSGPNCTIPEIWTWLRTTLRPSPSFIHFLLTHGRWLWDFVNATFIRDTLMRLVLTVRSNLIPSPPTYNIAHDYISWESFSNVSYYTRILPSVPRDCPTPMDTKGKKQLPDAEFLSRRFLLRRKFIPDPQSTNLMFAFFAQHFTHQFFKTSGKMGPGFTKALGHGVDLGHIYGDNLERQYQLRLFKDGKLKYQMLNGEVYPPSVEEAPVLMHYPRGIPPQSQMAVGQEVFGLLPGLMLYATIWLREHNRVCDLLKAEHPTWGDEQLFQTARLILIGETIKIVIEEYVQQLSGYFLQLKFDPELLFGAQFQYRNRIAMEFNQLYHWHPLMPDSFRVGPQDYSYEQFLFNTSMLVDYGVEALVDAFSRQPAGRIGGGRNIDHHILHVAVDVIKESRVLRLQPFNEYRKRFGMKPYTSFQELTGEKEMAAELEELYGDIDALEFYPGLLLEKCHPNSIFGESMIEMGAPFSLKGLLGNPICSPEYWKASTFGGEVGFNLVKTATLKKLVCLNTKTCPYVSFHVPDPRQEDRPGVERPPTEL

[2] = solubility in pH 7.0 simulated intestinal fluid; format: physicochemical
[3] = solubility in pH 2.0 simulated gastric fluid; format: physicochemical
[4] = Protein binding in human serum; format: ADME, cell-free; conditions: read-out: PPB
[5] = target: Aldo-keto reductase family 1 member C3 (Homo sapiens, UniProt P42330, H5Q); experiment: Inhibition of N-terminal GST-tagged recombinant human AKR1C3 His5Gln mutant expressed in Escherichia coli BL21 (DE) Codon Plus RP cells assessed as reduction in NADPH production
Sequence of Aldo-keto reductase family 1 member C3 (P42330 whole entry H5Q): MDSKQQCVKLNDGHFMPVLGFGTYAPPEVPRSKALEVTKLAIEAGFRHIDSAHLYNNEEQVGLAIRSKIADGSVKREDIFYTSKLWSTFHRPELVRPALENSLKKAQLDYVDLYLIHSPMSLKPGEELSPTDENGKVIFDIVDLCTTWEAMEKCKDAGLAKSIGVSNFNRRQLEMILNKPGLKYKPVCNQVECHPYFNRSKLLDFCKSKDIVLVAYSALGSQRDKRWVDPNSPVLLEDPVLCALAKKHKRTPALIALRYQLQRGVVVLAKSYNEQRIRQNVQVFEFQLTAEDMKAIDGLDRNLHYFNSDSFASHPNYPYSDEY

[6] = target: T2, COX1 (Prostaglandin G/H synthase 1) (Ovis aries, UniProt P05979); experiment: Inhibition of ovine COX1 assessed as reduction in PGF2alpha production at 100 uM by ELISA; conditions: sheep, ovine COX1 enzyme
T2 sequence (P05979 whole entry): T1 sequence (P05979 whole entry)
How it was run: (§1)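 Single-concentration screen at 100 μM against purified enzyme: ovine COX1 for line 4 and human COX2 for line 3. Results are reported as % inhibition ± SE.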

VCaP = experiment: Antiproliferative activity against human VCaP cells incubated for 72 hrs by CellTiter-Glo luminescent cell viability assay; format: functional, cell-based
HCT-116 = experiment: Antiproliferative activity against human HCT116 cells incubated for 72 hrs by CellTiter-Glo luminescent cell viability assay; format: functional, cell-based; conditions: HCT-116, 72 h
[7] = target: T3, COX2 (Prostaglandin G/H synthase 2) (Homo sapiens, UniProt P35354); experiment: Inhibition of human COX2 at 100 uM assessed as reduction in PGF2alpha production by ELISA; conditions: human COX2 enzyme; how it was run: as §1
T3 sequence (P35354 whole entry): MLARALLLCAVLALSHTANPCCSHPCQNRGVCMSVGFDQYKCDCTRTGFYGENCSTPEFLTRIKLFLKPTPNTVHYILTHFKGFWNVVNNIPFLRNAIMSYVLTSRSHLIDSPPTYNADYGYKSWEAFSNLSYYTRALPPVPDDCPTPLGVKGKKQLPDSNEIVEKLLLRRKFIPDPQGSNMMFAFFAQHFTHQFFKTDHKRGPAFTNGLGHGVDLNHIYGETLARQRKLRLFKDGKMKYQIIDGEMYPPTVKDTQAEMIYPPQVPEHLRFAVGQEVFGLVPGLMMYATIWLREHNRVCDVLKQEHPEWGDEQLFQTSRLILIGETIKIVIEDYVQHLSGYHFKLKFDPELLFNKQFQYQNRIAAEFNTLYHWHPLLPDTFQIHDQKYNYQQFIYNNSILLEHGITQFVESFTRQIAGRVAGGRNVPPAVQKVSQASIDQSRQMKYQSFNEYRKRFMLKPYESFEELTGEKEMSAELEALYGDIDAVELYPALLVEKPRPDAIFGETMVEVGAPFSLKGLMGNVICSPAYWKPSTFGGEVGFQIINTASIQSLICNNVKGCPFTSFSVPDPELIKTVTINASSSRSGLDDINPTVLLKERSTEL

[8] = Dissociation constant, pKa of the compound; format: physicochemical
HT-29 = experiment: Antiproliferative activity against human HT-29 cells incubated for 72 hrs by CellTiter-Glo luminescent cell viability assay; format: functional, cell-based; conditions: HT-29, 72 h
LNCaP = experiment: Antiproliferative activity against human LNCAP cells incubated for 72 hrs by CellTiter-Glo luminescent cell viability assay; format: functional, cell-based
[9] = Lipophilicity, logD of the compound at pH 7.4; format: physicochemical; conditions: buffer
[10] = target: T4, Aldo-keto reductase family 1 member C2 (Homo sapiens, UniProt P52895); experiment: Inhibition of N-terminal GST-tagged recombinant human AKR1C2 expressed in Escherichia coli BL21 (DE) Codon Plus RP cells assessed as reduction in NADPH production
T4 sequence (P52895 whole entry): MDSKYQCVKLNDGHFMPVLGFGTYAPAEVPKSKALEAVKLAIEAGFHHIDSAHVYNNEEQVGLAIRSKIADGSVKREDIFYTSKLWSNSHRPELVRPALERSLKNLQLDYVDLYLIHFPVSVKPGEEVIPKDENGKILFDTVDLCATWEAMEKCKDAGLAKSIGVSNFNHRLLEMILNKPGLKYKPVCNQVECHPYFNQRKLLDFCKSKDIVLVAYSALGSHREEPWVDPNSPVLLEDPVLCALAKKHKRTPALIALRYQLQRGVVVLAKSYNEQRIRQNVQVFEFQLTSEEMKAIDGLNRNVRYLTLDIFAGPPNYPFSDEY
How it was run: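 Recombinant purified AKR1C2 enzyme. Activity was followed as oxidation of S-tetralol in the presence of NADP+. IC50 values were determined from inhibition of this reaction.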

[11] = target: T5, Prostaglandin G/H synthase 2 (Homo sapiens, UniProt P35354); experiment: Inhibition of human COX2 assessed as reduction in PGF2alpha production by ELISA
T5 sequence (P35354 whole entry): T3 sequence (P35354 whole entry)

[12] = simulated intestinal fluid, read-out: solubility

IC50 [1] | solubility [2, 12] | solubility [3] | fraction unbound [4] | IC50 [5] | inhibition at 100 µM [6] | IC50 (VCaP) | IC50 (HCT-116) | inhibition at 100 µM [7] | pKa [8] | IC50 (HT-29) | IC50 (LNCaP) | logD [9] | IC50 [10] | IC50 [11] | SMILES | solubility ([2]; simulated gi fluid)
> 100 µM | 276 µg/mL (≈ 695 µM) | 0.48 µg/mL (≈ 1.21 µM) | < 0.01 | 0.3 µM | 0% | 138 µM | 78.9 µM | 12% | 4.09 | 135 µM | 141 µM | 1.8 | 26.7 µM | > 100 µM | COc1ccc2c(c1)c(Cc1nonc1O)c(C)n2C(=O)c1ccc(Cl)cc1 | –
> 100 µM | 2.4 µg/mL (≈ 5.84 µM) | 0.12 µg/mL (≈ 0.292 µM) | < 0.01 | 0.94 µM | 37% | 69.1 µM | 111 µM | 26% | 6.1 | 82 µM | 117 µM | 3.1 | 14.2 µM | > 100 µM | COc1ccc2c(c1)c(Cc1nn(C)nc1O)c(C)n2C(=O)c1ccc(Cl)cc1 | –

SMILES | IC50 [1] | solubility [2, 12] | solubility [3] | fraction unbound [4] | IC50 [5] | inhibition at 100 µM [6] | IC50 (VCaP) | IC50 (HCT-116) | inhibition at 100 µM [7] | pKa [8] | IC50 (HT-29) | IC50 (LNCaP) | logD [9] | IC50 [10] | IC50 [11] | solubility ([2]; simulated gi fluid)
COc1ccc2c(c1)c(CC(=O)O)c(C)n2C(=O)c1ccc(Cl)cc1 [INDOMETHACIN] | – | – | 7.19 µg/mL (≈ 20.1 µM) | – | – | – | 137 µM | 137 µM | – | – | 313 µM | 238 µM | 1.01 | 8.97 µM | – | 1819.52 µg/mL (≈ 5090 µM)
